# Experimental data reported in ChEMBL document CHEMBL5724801, “EUbOPEN Chemogenomics Library - Multiplex” (2024).
# Values joined by “and” are separate entries in the source; they are usually repeats but may differ in a detail not shown here. Equal values may be shown once.
# System: U2OS
# Experiment: Multiplex assay against U2OS
# Format: toxicity, cell-based
# Details: human
# Outline: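 At seeding, live cells were stained with Hoechst33342, BioTracker Green Microtubule Cytoskeleton Dye, MitoTracker Red and Annexin V Alexa Fluor 680. After compound addition they were imaged on a CQ1 microscope at 37°C and 5% CO2, and CellPathfinder machine-learning gating sorted them into Hoechst high-intensity objects or normal cells, with normal cells further split into healthy, pyknosed or fragmented nuclei and pyknosed cells into mitotic or apoptotic. Tubulin, mitochondrial-mass and membrane-permeability phenotypes are given as per cents of cells with healthy nuclei.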
# [1] = 12 h, 1 µM, compound concentration 1 uM
# [2] = 12 h, 10 µM, compound concentration 10 uM
# [3] = 24 h, 1 µM, compound concentration 1 uM
# [4] = 24 h, 10 µM, compound concentration 10 uM
# [5] = 48 h, 1 µM, compound concentration 1 uM
# [6] = 48 h, 10 µM, compound concentration 10 uM
compound,measurement,setting,value
CCN1CCN(Cc2ccc(Nc3ncc(F)c(-c4cc(F)c5nc(C)n(C(C)C)c5c4)n3)nc2)CC1.CS(=O)(=O)O,Population Apoptotic (%),[1],40% and 33.33%
same,Population Fragmented Nuclei (%),[1],3.09% and 3.21%
same,Population Healthy Nuclei (%),[1],86.11% and 81.41%
same,Population Hoechst High Intensity Objects (%),[1],0% and 0.64%
same,Population Membrane Permeable-Phenotype (%),[1],3.23% and 10.24%
same,Population Mitotic Cells (%),[1],60% and 66.67%
same,Population Normal (%),[1],100% and 99.36%
same,Population Pyknosed Nuclei (%),[1],10.8% and 15.38%
same,Population Tubulin-Different-Phenotype (%),[1],6.09% and 6.3%
same,Total Cell Count,[1],324 and 157
same,Population Apoptotic (%),[2],43.96% and 38.67%
same,Population Fragmented Nuclei (%),[2],4.12% and 4.26%
same,Population Healthy Nuclei (%),[2],70.88% and 42.55%
same,Population Hoechst High Intensity Objects (%),[2],0%
same,Population Membrane Permeable-Phenotype (%),[2],56.98% and 48.33%
same,Population Mitotic Cells (%),[2],56.04% and 61.33%
same,Population Normal (%),[2],100%
same,Population Pyknosed Nuclei (%),[2],25% and 53.19%
same,Population Tubulin-Different-Phenotype (%),[2],92.64% and 93.33%
same,Total Cell Count,[2],364 and 141
same,Population Apoptotic (%),[3],36.67% and 46.88%
same,Population Fragmented Nuclei (%),[3],2.68% and 4.65%
same,Population Healthy Nuclei (%),[3],82.68% and 76.74%
same,Population Hoechst High Intensity Objects (%),[3],0%
same,Population Membrane Permeable-Phenotype (%),[3],3.54% and 6.06%
same,Population Mitotic Cells (%),[3],63.33% and 53.12%
same,Population Normal (%),[3],100%
same,Population Pyknosed Nuclei (%),[3],14.63% and 18.6%
same,Population Tubulin-Different-Phenotype (%),[3],7.67% and 9.85%
same,Total Cell Count,[3],410 and 172
same,Population Apoptotic (%),[4],48.89% and 41.41%
same,Population Fragmented Nuclei (%),[4],5.44% and 6.04%
same,Population Healthy Nuclei (%),[4],59.59% and 27.52%
same,Population Hoechst High Intensity Objects (%),[4],0%
same,Population Membrane Permeable-Phenotype (%),[4],31.3% and 21.95%
same,Population Mitotic Cells (%),[4],51.11% and 58.59%
same,Population Normal (%),[4],100%
same,Population Pyknosed Nuclei (%),[4],34.97% and 66.44%
same,Population Tubulin-Different-Phenotype (%),[4],66.09% and 65.85%
same,Total Cell Count,[4],386 and 149
same,Population Apoptotic (%),[5],47.62% and 37.14%
same,Population Fragmented Nuclei (%),[5],4.31% and 6.15%
same,Population Healthy Nuclei (%),[5],83.37% and 75.9%
same,Population Hoechst High Intensity Objects (%),[5],0%
same,Population Membrane Permeable-Phenotype (%),[5],2.58% and 6.08%
same,Population Mitotic Cells (%),[5],52.38% and 62.86%
same,Population Normal (%),[5],100%
same,Population Pyknosed Nuclei (%),[5],12.33% and 17.95%
same,Population Tubulin-Different-Phenotype (%),[5],8.92% and 12.84%
same,Total Cell Count,[5],511 and 195
same,Population Apoptotic (%),[6],65% and 80.18%
same,Population Fragmented Nuclei (%),[6],3.14% and 4.64%
same,Population Healthy Nuclei (%),[6],34% and 21.85%
same,Population Hoechst High Intensity Objects (%),[6],0% and 0.66%
same,Population Membrane Permeable-Phenotype (%),[6],9.09%
same,Population Mitotic Cells (%),[6],35% and 19.82%
same,Population Normal (%),[6],100% and 99.34%
same,Population Pyknosed Nuclei (%),[6],62.86% and 73.51%
same,Population Tubulin-Different-Phenotype (%),[6],68.91% and 27.27%
same,Total Cell Count,[6],350 and 152
COc1cc2ncnc(Nc3ccc(Oc4ccccc4)cc3C)c2cc1OC.Cl,Population Apoptotic (%),[1],43.18% and 56.25%
same,Population Fragmented Nuclei (%),[1],1.46% and 3.77%
same,Population Healthy Nuclei (%),[1],89.4% and 86.16%
same,Population Hoechst High Intensity Objects (%),[1],0%
same,Population Membrane Permeable-Phenotype (%),[1],0.23% and 2.92%
same,Population Mitochondria Different-Phenotype (%),[1],0.47% and 9.49%
same,Population Mitotic Cells (%),[1],56.82% and 43.75%
same,Population Normal (%),[1],100%
same,Population Pyknosed Nuclei (%),[1],9.15% and 10.06%
same,Population Tubulin-Different-Phenotype (%),[1],0.47% and 0.73%
same,Population Apoptotic (%),[2],37.93% and 21.21%
same,Population Fragmented Nuclei (%),[2],2.47% and 2.03%
same,Population Healthy Nuclei (%),[2],81.64% and 75.68%
same,Population Hoechst High Intensity Objects (%),[2],0.27% and 0%
same,Population Membrane Permeable-Phenotype (%),[2],11.74% and 10.71%
same,Population Mitotic Cells (%),[2],62.07% and 78.79%
same,Population Normal (%),[2],99.73% and 100%
same,Population Pyknosed Nuclei (%),[2],15.89% and 22.3%
same,Population Tubulin-Different-Phenotype (%),[2],14.09% and 5.36%
same,Total Cell Count,[2],366 and 148
same,Population Apoptotic (%),[3],41.67% and 39.13%
same,Population Fragmented Nuclei (%),[3],2.08% and 5.24%
same,Population Healthy Nuclei (%),[3],88.99% and 83.81%
same,Population Hoechst High Intensity Objects (%),[3],0%
same,Population Membrane Permeable-Phenotype (%),[3],0.67% and 2.84%
same,Population Mitochondria Different-Phenotype (%),[3],0.67% and 6.25%
same,Population Mitotic Cells (%),[3],58.33% and 60.87%
same,Population Normal (%),[3],100%
same,Population Pyknosed Nuclei (%),[3],8.93% and 10.95%
same,Population Tubulin-Different-Phenotype (%),[3],0.67% and 1.7%
same,Population Apoptotic (%),[4],64.1% and 26.19%
same,Population Fragmented Nuclei (%),[4],3.39% and 3.61%
same,Population Healthy Nuclei (%),[4],79.01% and 71.08%
same,Population Hoechst High Intensity Objects (%),[4],0%
same,Population Membrane Permeable-Phenotype (%),[4],8.57% and 6.78%
same,Population Mitotic Cells (%),[4],35.9% and 73.81%
same,Population Normal (%),[4],100%
same,Population Pyknosed Nuclei (%),[4],17.61% and 25.3%
same,Population Tubulin-Different-Phenotype (%),[4],10.29% and 10.17%
same,Total Cell Count,[4],443 and 166
same,Population Apoptotic (%),[5],42.28% and 50%
same,Population Fragmented Nuclei (%),[5],3.36% and 3.22%
same,Population Healthy Nuclei (%),[5],87.01% and 84.5%
same,Population Hoechst High Intensity Objects (%),[5],0%
same,Population Membrane Permeable-Phenotype (%),[5],0.54% and 2.42%
same,Population Mitochondria Different-Phenotype (%),[5],0% and 6.23%
same,Population Mitotic Cells (%),[5],57.72% and 50%
same,Population Normal (%),[5],100%
same,Population Pyknosed Nuclei (%),[5],9.62% and 12.28%
same,Population Tubulin-Different-Phenotype (%),[5],0.63% and 1.38%
same,Population Apoptotic (%),[6],65.09% and 50%
same,Population Fragmented Nuclei (%),[6],6.98% and 4.76%
same,Population Healthy Nuclei (%),[6],79.05% and 76.19%
same,Population Hoechst High Intensity Objects (%),[6],0%
same,Population Membrane Permeable-Phenotype (%),[6],4.33% and 8.52%
same,Population Mitotic Cells (%),[6],34.91% and 50%
same,Population Normal (%),[6],100%
same,Population Pyknosed Nuclei (%),[6],13.97% and 19.05%
same,Population Tubulin-Different-Phenotype (%),[6],10.17% and 11.93%
